Activity calls are given as the source filed them. No cut-off for these calls is given here.
Legend:
[1] = target: T1, Adenosine receptor A1 (Homo sapiens) (UniProt P30542); assay: AE activity is the ratio of specific binding at the end of dissociation to specific binding at the end of 120 min of equilibration at 50 uM concentration to Adenosine A1 receptor
T1 sequence (whole entry): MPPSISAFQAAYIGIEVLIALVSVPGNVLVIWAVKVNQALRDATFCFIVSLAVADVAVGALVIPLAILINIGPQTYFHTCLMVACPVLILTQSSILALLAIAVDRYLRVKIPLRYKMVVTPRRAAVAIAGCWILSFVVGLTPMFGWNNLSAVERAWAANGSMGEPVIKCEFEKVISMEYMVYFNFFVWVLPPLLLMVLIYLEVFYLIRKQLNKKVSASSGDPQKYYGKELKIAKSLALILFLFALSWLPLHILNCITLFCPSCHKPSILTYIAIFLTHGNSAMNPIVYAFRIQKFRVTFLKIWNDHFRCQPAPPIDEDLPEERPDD
Outline: (§1)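 Test agent from DMSO stock was added for 5 min. Dissociation was started with 8-CPT plus GTPγS and stopped after 10 min by glass-fibre filtration. Nonspecific binding (8-CPT/GTPγS, no agent) was subtracted. % = specific binding after dissociation ÷ after equilibration. Means of 2–3 experiments ±SEM.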

[2] = target: T1, Adenosine receptor A1 (Homo sapiens); assay: AE activity is the ratio of specific binding at the end of dissociation to specific binding at the end of 120 min of equilibration at 5 uM concentration to Adenosine A1 receptor; outline: as §1
Adenosine receptor A1 = target: T2, Adenosine receptor A1 (Homo sapiens, UniProt P30542); assay: Effective concentration against Adenosine A1 receptor
T2 sequence (P30542 whole entry): T1 sequence (whole entry)

[3] = target: T1, Adenosine receptor A1 (Homo sapiens); assay: AE activity is the ratio of specific binding at the end of dissociation to specific binding at the end of 120 min of equilibration at 50 uM concentration to Adenosine A1 receptor; not significantly active; outline: as §1
[4] = target: Adenosine receptor A2a (Homo sapiens) (UniProt P29274); assay: Percent allosteric enhancer (AE) activity from ratio of specific binding to Adenosine A2A receptor at end of dissociation to that of 120 min of equilibration
Sequence of Adenosine receptor A2a (Homo sapiens) (P29274 whole entry): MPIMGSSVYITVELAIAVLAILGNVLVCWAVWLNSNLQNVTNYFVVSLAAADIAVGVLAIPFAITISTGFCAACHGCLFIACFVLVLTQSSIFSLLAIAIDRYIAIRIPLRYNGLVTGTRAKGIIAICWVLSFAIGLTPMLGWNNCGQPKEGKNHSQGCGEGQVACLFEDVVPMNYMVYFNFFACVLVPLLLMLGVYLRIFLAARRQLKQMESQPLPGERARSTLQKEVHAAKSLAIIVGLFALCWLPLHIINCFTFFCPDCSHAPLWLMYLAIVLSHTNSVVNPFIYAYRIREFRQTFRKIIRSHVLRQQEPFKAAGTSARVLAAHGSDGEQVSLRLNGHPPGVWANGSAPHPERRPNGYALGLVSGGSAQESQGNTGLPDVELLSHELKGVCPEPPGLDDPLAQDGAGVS

[5] = target: T3, Adenosine receptor A3 (Homo sapiens) (UniProt P0DMS8); assay: Percent allosteric enhancer (AE) activity from ratio of specific binding to Adenosine A3 receptor at end of dissociation to that of 120 min of equilibration
T3 sequence (whole entry): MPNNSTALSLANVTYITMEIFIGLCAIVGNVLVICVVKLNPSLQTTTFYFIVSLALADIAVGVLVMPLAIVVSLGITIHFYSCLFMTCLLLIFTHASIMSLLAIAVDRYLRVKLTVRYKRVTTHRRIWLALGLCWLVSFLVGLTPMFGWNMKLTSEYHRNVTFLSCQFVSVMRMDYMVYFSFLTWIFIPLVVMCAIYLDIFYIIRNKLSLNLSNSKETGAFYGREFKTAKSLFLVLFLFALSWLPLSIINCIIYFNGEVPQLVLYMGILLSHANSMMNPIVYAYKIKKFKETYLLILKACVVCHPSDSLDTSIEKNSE

[6] = target: T1, Adenosine receptor A1 (Homo sapiens); assay: AE activity is the ratio of specific binding at the end of dissociation to specific binding at the end of 120 min of equilibration at 5 uM concentration to Adenosine A1 receptor; not significantly active; outline: as §1

Question: How did the AE activity [1] turn out when `Nc1nc2c(s1)CCCC2` was run?
Answer: 19%

Question: How did the AE activity [1] turn out when `Nc1nc2c(s1)COc1ccccc1-2` was run?
Answer: 62%

Question: Which AE activity [2] does the source give for `CCCCCOc1ccc2c(c1)CCc1sc(N)nc1-2` here?
Answer: 41%

Question: `Nc1nc2c(s1)Cc1ccccc1-2` was tested. Which AE activity [1] did it give?
Answer: 91%

Question: What about the EC50 (Adenosine receptor A1) of the same compound?
Answer: 38 µM

Question: For `Nc1nc2c(s1)Cc1cc(Br)ccc1-2`, which AE activity [3] is on record?
Answer: inactive

Question: With `COc1cc2c(cc1OC)-c1nc(N)sc1C2` as the compound, how does the AE activity [1] read?
Answer: 78%

Question: And the AE activity [4]?
Answer: 36%

Question: What about the AE activity [5] of the same compound?
Answer: 29%

Question: For `Nc1nc2c(s1)CCc1ccccc1-2`, which AE activity [1] is on record?
Answer: 80%

Question: What about the EC50 (Adenosine receptor A1) of the same compound?
Answer: 17 µM

Question: Which AE activity [1] does the source give for `COc1ccc2c(c1)CCc1sc(N)nc1-2` here?
Answer: 78%

Question: What about the AE activity [4] of the same compound?
Answer: 18%

Question: And the AE activity [5]?
Answer: 8%

Question: Which AE activity [1] does the source give for `COc1cc2c(c(OC)c1OC)-c1nc(N)sc1C2` here?
Answer: 24%

Question: `Nc1nc2c(s1)Cc1c(OC(=O)C3CCCCC3)cccc1-2` was tested. Which AE activity [3] did it give?
Answer: inactive

Question: `COc1ccc2c(c1)Cc1sc(N)nc1-2` was tested. Which AE activity [1] did it give?
Answer: 66%

Question: And the EC50 (Adenosine receptor A1)?
Answer: 50 µM

Question: Which AE activity [2] does the source give for `Nc1nc2c(s1)CCc1cc(OC(=O)c3ccccc3)ccc1-2` here?
Answer: 54%

Question: Which results are given for `COc1cc2c(c(OC)c1OC)Cc1sc(N)nc1-2`?
Answer: AE activity [2]: 60%; EC50 (Adenosine receptor A1): 17 µM

Question: With `Nc1nc2c(s1)-c1ccccc1CC2` as the compound, how does the AE activity [3] read?
Answer: inactive

Question: With `Nc1nc2c(s1)Cc1c(OC(=O)C3CCCC3)cccc1-2` as the compound, how does the AE activity [1] read?
Answer: 85%

Question: What about the EC50 (Adenosine receptor A1) of the same compound?
Answer: 4.5 µM

Question: Which results are given for `Cc1ccc2c(c1)-c1nc(N)sc1C2`?
Answer: AE activity [1]: 72%; EC50 (Adenosine receptor A1): 4.2 µM

Question: For `CCCCCCCCOc1ccc2c(c1)CCc1sc(N)nc1-2`, which AE activity [2] is on record?
Answer: 45%

Question: `Nc1nc2c(s1)-c1ccccc1C2` was tested. Which AE activity [3] did it give?
Answer: inactive

Question: `CC(=O)Oc1cccc2c1Cc1sc(N)nc1-2` was tested. Which AE activity [2] did it give?
Answer: 74%

Question: What about the AE activity [4] of the same compound?
Answer: 19%

Question: And the AE activity [5]?
Answer: 22%

Question: Which AE activity [3] does the source give for `Nc1nc2c(s1)CCCc1ccccc1-2` here?
Answer: inactive

Question: `Nc1nc2c(s1)CCc1cc(OC3C=CC=C3)ccc1-2` was tested. Which AE activity [6] did it give?
Answer: inactive

Question: For `CC(=O)Oc1ccc2c(c1)CCc1sc(N)nc1-2`, which AE activity [1] is on record?
Answer: 95%

Question: And the AE activity [4]?
Answer: 24%

Question: And the AE activity [5]?
Answer: 30%

Question: With `Nc1nc2c(s1)CCCCC2` as the compound, how does the AE activity [3] read?
Answer: inactive

Question: With `Cc1cccc2c1Cc1sc(N)nc1-2` as the compound, how does the AE activity [1] read?
Answer: 81%

— ChEMBL document CHEMBL1135138, “2-Aminothiazoles: a new class of agonist allosteric enhancers of A(1) adenosine receptors” (Bioorg Med Chem Lett, 2002)
